Active and inactive are the calls of the source. The calls are words filed in the database; no cut-off is given here.
Legend:
Influenza A virus [1] = test: Inhibition of influenza A virus A/Aichi/2/68 proliferation in MDCK cells at 10 uM relative to control; format: functional; parameters: scale not given: the % may be the effect or the level left
MDCK = test: Cytotoxicity against MDCK cells at 100 uM by MTT assay; format: cell-based, Canis lupus familiaris; conditions: dog
How it was run: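 Subconfluent MDCK cells (10⁴ cells/well) were exposed for 24 h to compound at 100 or 200 µM in MEM with 2% FBS; control was 1% DMSO. MTT was then added and OD read at 570 nm. Values are mean ± SD of three measurements.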

Influenza A virus [2] = test: Antiviral activity against influenza virus A virus A/PR/8/34 (H1N1) at 100 uM; format: functional, organism-based
How it was run: (§1)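 PBS-washed confluent MDCK monolayers were inoculated with virus in serum-free MEM and adsorbed for 45 min at room temperature. They were then cultured in agar medium with drug at 100 µM or 1% DMSO as control. Results are percent of control, mean ± SD of three experiments. Drug stocks were in DMSO, final DMSO <1%.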

Influenza A virus [3] = test: Antiviral activity against influenza A virus A/USSR/92/77 (H1N1) at 100 uM; format: functional, organism-based; how it was run: as §1
Influenza A virus [4] = test: Antiviral activity against influenza A virus A/NWS/33 (H1N1) at 100 uM; format: functional, organism-based; how it was run: as §1
Influenza B virus [5] = test: Antiviral activity against influenza B virus B/Lee at 100 uM; format: functional, organism-based; how it was run: as §1
Influenza B virus [6] = test: Antiviral activity against influenza B virus B/Singapore/222/79 at 100 uM; format: functional; how it was run: as §1
Influenza A virus [7] = test: Inhibition of influenza A virus A/Aichi/2/68 virus proliferation in MDCK cells; format: functional, organism-based
Influenza A virus [8] = test: Anti-influenza activity against influenza A virus A/Aichi/2/68 in MDCK cells administered at 100 uM within 1 hrs post infection; format: functional, organism-based
How it was run: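 MDCK cells were infected with A/Aichi/2/68 (H3N2) under drug-free conditions and then given drug at 100 µM after delays of 0–10 h at 37 °C. The paper describes a one-step growth design at MOI 5 PFU/cell with 1-h drug treatment. Virus yield was measured by plaque titration after 24 h total, as % of 1% DMSO control, mean ± SD of three experiments.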

## CC(C)C(Oc1ccc2c(c1)C[C@H]1OC=C3[C@H]1[C@@]2(C#N)CCCC31OCCO1)(C(C)C)C(C)C
Influenza A virus [1]
  Activity: 30%
MDCK
  Activity: Not Active
Influenza A virus [2]
  Activity: Active
Influenza A virus [3]
  Activity: Active
Influenza A virus [4]
  Activity: Active
Influenza B virus [5]
  Activity: Active
Influenza B virus [6]
  Activity: Active
Influenza A virus [7]
  Activity: Dose-dependent effect

## N#C[C@]12CCC3(OCCO3)C3=CO[C@H](Cc4cc(OC(F)(F)F)ccc41)[C@@H]32
Influenza A virus [1]
  Activity: 30%
MDCK
  Activity: Not Active
Influenza A virus [2]
  Activity: Active
Influenza A virus [3]
  Activity: Active
Influenza A virus [4]
  Activity: Active
Influenza B virus [5]
  Activity: Active
Influenza B virus [6]
  Activity: Active
Influenza A virus [8]
  Activity: Active
Influenza A virus [7]
  Activity: Dose-dependent effect

Reference: ChEMBL document CHEMBL1144493, “Synthesis and biological evaluation of dihydrofuran-fused perhydrophenanthrenes as a new anti-influenza agent having novel structural characteristic” (Bioorg Med Chem, 2007)
